Laboratory results from ChEMBL document CHEMBL3272177, “Hypolipidemic alkoxybenzoic acids” (1976).

Columns and labels:
Design in all cases: scale not given: the % may be the effect or the level left
Rattus norvegicus [1] = organism: Rattus norvegicus; assay: Reduction in sterol level in CFE rat […] in serum at 0.05% of diet treated through diet for 6 days relative to control; assay type: functional
Outline: (§1)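 Compound dissolved in methanol-chloroform (1:3 v/v), mixed into ground rat chow at 0.1, 0.05 or 0.025% (w/w), and solvent evaporated; controls received solvent-treated chow. Rats fed ad libitum with water for 6 days, then killed fed and bled. Serum sterols and triglycerides measured by autoanalyzer. Values given as percent of control, mean ± SE; significance by Student's t test.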

Rattus norvegicus [2] = organism: Rattus norvegicus; assay: Reduction in sterol level in CFE rat […] in serum at 0.1% of diet treated through diet for 6 days relative to control; assay type: functional; outline: as §1
Rattus norvegicus [3] = organism: Rattus norvegicus; assay: Reduction in triglyceride level in CFE rat […] in serum at 0.05% of diet treated through diet for 6 days relative to control; assay type: functional; outline: as §1
Rattus norvegicus [4] = organism: Rattus norvegicus; assay: Reduction in triglyceride level in CFE rat […] at 0.025% of diet treated through diet for 6 days relative to control; assay type: functional, Serum; outline: as §1
Rattus norvegicus [5] = organism: Rattus norvegicus; assay: Reduction in triglyceride level in CFE rat […] in serum at 0.1% of diet treated through diet for 6 days relative to control; assay type: functional; outline: as §1
Rattus norvegicus [6] = organism: Rattus norvegicus; assay: Reduction in sterol level in CFE rat […] at 0.025% of diet treated through diet for 6 days relative to control; assay type: functional, Serum; outline: as §1
Rattus norvegicus [7] = organism: Rattus norvegicus; assay: Reduction in triglyceride level in CFE rat […] in serum at 0.005% of diet treated through diet for 6 days relative to control; assay type: functional
Rattus norvegicus [8] = organism: Rattus norvegicus; assay: Reduction in sterol level in CFE rat […] in serum at 0.005% of diet treated through diet for 6 days relative to control; assay type: functional
Rattus norvegicus [9] = organism: Rattus norvegicus; assay: Reduction in triglyceride level in CFE rat […] in serum at 0.3% of diet treated through diet for 6 days relative to control; assay type: functional
Rattus norvegicus [10] = organism: Rattus norvegicus; assay: Reduction in sterol level in CFE rat […] in serum at 0.3% of diet treated through diet for 6 days relative to control; assay type: functional

SMILES	Activity (Rattus norvegicus [1]) [%]	Activity (Rattus norvegicus [2]) [%]	Activity (Rattus norvegicus [3]) [%]	Activity (Rattus norvegicus [4]) [%]	Activity (Rattus norvegicus [5]) [%]	Activity (Rattus norvegicus [6]) [%]	Activity (Rattus norvegicus [7]) [%]	Activity (Rattus norvegicus [8]) [%]	Activity (Rattus norvegicus [9]) [%]	Activity (Rattus norvegicus [10]) [%]
CCCCCCCCCCCCCCCCOc1ccc(C(=O)O)cc1	83	74	62	58	46	89	–	–	–	–
C=CCCCCCCCCCOc1ccc(C(=O)O)cc1	99	86	81	82	60	100	–	–	–	–
CC(C)=CCC/C(C)=C/CC/C(C)=C/COc1ccc(C(=O)O)cc1	102	87	111	131	133	108	–	–	–	–
CCCCCCCCCCCCCCCC(C)(C)Oc1ccc(C(=O)O)cc1	112	96	111	103	100	101	–	–	–	–
O=C(O)c1ccc(OC23CC4CC(CC(C4)C2)C3)cc1	87	88	89	85	85	90	–	–	–	–
CCCCCCCCC/C=C/CCCOc1ccc(C(=O)O)cc1	73	77	89	89	87	87	–	–	–	–
CCCCCCCCCC/C=C/CCCOc1ccc(C(=O)O)cc1	92	79	76	72	92	92	–	–	–	–
CCCCCCCCCCC/C=C/CCCOc1ccc(C(=O)O)cc1	67	69	76	76	59	75	–	–	–	–
CCCCCCCCCCCCC/C=C\COc1ccc(C(=O)O)cc1	87	90	79	88	60	95	–	–	–	–
CCCCCCCCCCCCC/C=C/COc1ccc(C(=O)O)cc1	85	81	57	45	46	106	–	–	–	–
CCCCCCCCCCCCCC#CCOc1ccc(C(=O)O)cc1	88	82	65	96	75	98	–	–	–	–
C=CCCCCCCCC/C=C/CCCOc1ccc(C(=O)O)cc1	87	74	96	83	83	92	–	–	–	–
CCCCCCCCCCCC1OC1CCCOc1ccc(C(=O)O)cc1 (stereo not given)	85	85	52	74	55	90	–	–	–	–
O=C(O)c1ccc(OC(=O)C2C3CC4CC(C3)CC2C4)cc1 (stereo not given)	99	92	101	90	113	93	–	–	–	–
O=C(O)c1ccc(OCCCCCCCCCCCCCCCOc2ccc(C(=O)O)cc2)cc1	103	94	77	64	51	97	–	–	–	–
CCCCCCCCCCCC(=O)CCOc1ccc(C(=O)O)cc1	89	92	75	84	74	89	–	–	–	–
FC(F)(F)c1ccc(-c2ccc(OCCN3CCCC3)cc2)cc1 [BOXIDINE]	–	–	–	–	–	–	55	60	–	–
CCOC(=O)C(C)(C)Oc1ccc(Cl)cc1 [CLOFIBRATE]	–	–	–	–	–	–	–	–	42	81
